Active and inactive are the calls of the source. No cut-off for these calls is given here.
Tests used:
HeLa = experiment: Inhibition of colony formation in human HeLa cells at 40 to 80 nM incubated for 5 days by crystal violet staining based light microscopy; type: functional, cell-based
Outline: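 4 × 10^3 cells per well were cultured with graded concentrations for 5 days. Cells were then fixed with 20% methanol, stained with 0.5% crystal violet and photographed by light microscopy.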

MDA-MB-231 = experiment: Induction of cell cycle arrest in human MDA-MB-231 cells assessed as accumulation in G2/M phase at 20 to 40 nM incubated for 36 hrs by propidium iodide staining based flow cytometry; type: functional
Outline: (§1)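 Cells were treated with graded concentrations for 36 h, then fixed overnight in 70% ice-cold ethanol at 4°C and resuspended in PBS. Staining used 50 µg/ml PI plus 5 µg/ml RNase at 37°C for 30 min. DNA content was analysed by FACS to give G0/G1, S and G2/M fractions.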

T47D [1] = experiment: Induction of cell cycle arrest in human T47D cells assessed as accumulation in G2/M phase at 20 to 40 nM incubated for 36 hrs by propidium iodide staining based flow cytometry; type: functional; outline: as §1
SiHa = experiment: Induction of cell cycle arrest in human SiHa cells assessed as accumulation in G2/M phase at 40 to 80 nM incubated for 36 hrs by propidium iodide staining based flow cytometry; type: functional; outline: as §1
[2] = Toxicity in NOD/SCID BALB/c mouse xenografted with human SiHa cells assessed as effect on blood parameter by measuring WBC content at 40 mg/kg, po administered once two days for 4 times by hematology analyzer; type: organism-based; conditions: in vivo
[3] = target: Discoidin domain-containing receptor 2 (Homo sapiens) (UniProt Q16832); experiment: Inhibition of recombinant human DDR2 (467 to end residues) at 1 uM using KKSRGDYMTMQIG as substrate incubated for 40 mins in presence of [gamma-33P]-ATP by scintillation counting method relative to control
Outline: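 Kinase panel profiling at 1 μM performed by Eurofins KinaseProfiler; percent inhibition reported as mean of two independent experiments.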

[4] = target: Eukaryotic elongation factor 2 kinase (Homo sapiens) (UniProt O00418); experiment: Inhibition of recombinant human eEF-2K (2 to end residues) at 1 uM using RKKFGESEKTKTKEFL as substrate incubated for 40 mins in presence of [gamma-33P]-ATP by scintillation counting method relative to control
Outline: (§2)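 Tested at a single 1 uM in an outsourced commercial kinase-profiling panel, read as percent inhibition. Each value is the mean of two independent experiments.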

[5] = target: Ephrin type-A receptor 4 (Homo sapiens) (UniProt P54764); experiment: Inhibition of recombinant human EPhA4 (601 to 892 residues) at 1 uM using poly(Glu, Tyr) 4:1 as substrate incubated for 40 mins in presence of [gamma-33P]-ATP by scintillation counting method relative to control
[6] = target: Beta-adrenergic receptor kinase 1 (Homo sapiens) (UniProt P25098); experiment: Inhibition of recombinant human full length GRK2 at 1 uM using casein as substrate incubated for 40 mins in presence of [gamma-33P]-ATP by scintillation counting method relative to control; outline: as §2
[7] = target: LIM domain kinase 1 (Homo sapiens) (UniProt P53667); experiment: Inhibition of recombinant human LIMK1 (285 to 638 residues) at 1 uM using cofilin as substrate incubated for 40 mins in presence of [gamma-33P]-ATP by scintillation counting method relative to control
[8] = target: Myosin-IIIb (Homo sapiens) (UniProt Q8WXR4); experiment: Inhibition of recombinant human MYO3B (1 to 326 residues) at 1 uM using RLGRDKYKTLRQIRQ as substrate incubated for 40 mins in presence of [gamma-33P]-ATP by scintillation counting method relative to control
[9] = target: Death-associated protein kinase 3 (Homo sapiens) (UniProt O43293); experiment: Inhibition of recombinant human ZIPK (1 to 290 residues) at 1 uM using KKLNRTLSFAEPG as substrate incubated for 40 mins in presence of [gamma-33P]-ATP by scintillation counting method relative to control
[10] = target: Protein kinase C iota type (Homo sapiens) (UniProt P41743); experiment: Inhibition of recombinant human full length PKCiota at 1 uM using ERMRPRKRQGSVRRRV as substrate incubated for 40 mins in presence of [gamma-33P]-ATP by scintillation counting method relative to control
[11] = target: Serine/threonine-protein kinase D2 (Homo sapiens) (UniProt Q9BZL6); experiment: Inhibition of recombinant human full length PKD2 at 1 uM using KKLNRTLSVA as substrate incubated for 40 mins in presence of [gamma-33P]-ATP by scintillation counting method relative to control
[12] = target: Protein kinase C epsilon type (Homo sapiens) (UniProt Q02156); experiment: Inhibition of recombinant human PKCepsilon (2 to end residues) at 1 uM using ERMRPRKRQGSVRRRV as substrate incubated for 40 mins in presence of [gamma-33P]-ATP by scintillation counting method relative to control
[13] = tested on: Proto-oncogene tyrosine-protein kinase receptor Ret (Homo sapiens), P07949 [V804M]; experiment: Inhibition of recombinant human RET V804M mutant (658 to end residues) at 1 uM using KKKVSRSGLYRSPSMPENLNRPR as substrate incubated for 40 mins in presence of [gamma-33P]-ATP by scintillation counting method relative to control
[14] = target: Tyrosine-protein kinase SYK (Homo sapiens) (UniProt P43405); experiment: Inhibition of recombinant human full length SYK at 1 uM using poly(Glu, Tyr) 4:1 as substrate incubated for 40 mins in presence of [gamma-33P]-ATP by scintillation counting method relative to control
[15] = target: Mitogen-activated protein kinase kinase kinase 7 (Homo sapiens) (UniProt O43318); experiment: Inhibition of recombinant human TAK1 (1 to 303 residues) at 1 uM using casein as substrate incubated for 40 mins in presence of [gamma-33P]-ATP by scintillation counting method relative to control
[16] = target: Serine/threonine-protein kinase TAO3 (Homo sapiens) (UniProt Q9H2K8); experiment: Inhibition of recombinant human TAO3 (1 to 411 residues) at 1 uM using myelin basic protein as substrate incubated for 40 mins in presence of [gamma-33P]-ATP by scintillation counting method relative to control
[17] = tested on: Angiopoietin-1 receptor (Homo sapiens), Q02763 [Y897S]; experiment: Inhibition of recombinant human TIE2 Y897S mutant (771 to end residues) at 1 uM using EFPIYDFLPAKKK as substrate incubated for 40 mins in presence of [gamma-33P]-ATP by scintillation counting method relative to control
[18] = Toxicity in BALB/c mouse assessed as effect on blood parameter by measuring monocytes content at 40 mg/kg, po administered once two days for 4 times by hematology analyzer; conditions: in vivo
T47D [19] = experiment: Inhibition of colony formation in human T47D cells at 40 nM incubated for 5 days by crystal violet staining based light microscopy; type: functional, cell-based
Outline: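 MDA-MB-231, T-47D, SiHa and HeLa cells seeded at 4×10^3/well and cultured with varying concentrations of drug or vehicle for 5 days. Fixed in 20% methanol, stained with 0.5% crystal violet, photographed under light microscopy. DMEM (T-47D) with 10% FBS, 37°C, 5% CO2.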

Serine/threonine-protein kinase D2 (Homo sapiens), sequence (Q9BZL6 whole entry): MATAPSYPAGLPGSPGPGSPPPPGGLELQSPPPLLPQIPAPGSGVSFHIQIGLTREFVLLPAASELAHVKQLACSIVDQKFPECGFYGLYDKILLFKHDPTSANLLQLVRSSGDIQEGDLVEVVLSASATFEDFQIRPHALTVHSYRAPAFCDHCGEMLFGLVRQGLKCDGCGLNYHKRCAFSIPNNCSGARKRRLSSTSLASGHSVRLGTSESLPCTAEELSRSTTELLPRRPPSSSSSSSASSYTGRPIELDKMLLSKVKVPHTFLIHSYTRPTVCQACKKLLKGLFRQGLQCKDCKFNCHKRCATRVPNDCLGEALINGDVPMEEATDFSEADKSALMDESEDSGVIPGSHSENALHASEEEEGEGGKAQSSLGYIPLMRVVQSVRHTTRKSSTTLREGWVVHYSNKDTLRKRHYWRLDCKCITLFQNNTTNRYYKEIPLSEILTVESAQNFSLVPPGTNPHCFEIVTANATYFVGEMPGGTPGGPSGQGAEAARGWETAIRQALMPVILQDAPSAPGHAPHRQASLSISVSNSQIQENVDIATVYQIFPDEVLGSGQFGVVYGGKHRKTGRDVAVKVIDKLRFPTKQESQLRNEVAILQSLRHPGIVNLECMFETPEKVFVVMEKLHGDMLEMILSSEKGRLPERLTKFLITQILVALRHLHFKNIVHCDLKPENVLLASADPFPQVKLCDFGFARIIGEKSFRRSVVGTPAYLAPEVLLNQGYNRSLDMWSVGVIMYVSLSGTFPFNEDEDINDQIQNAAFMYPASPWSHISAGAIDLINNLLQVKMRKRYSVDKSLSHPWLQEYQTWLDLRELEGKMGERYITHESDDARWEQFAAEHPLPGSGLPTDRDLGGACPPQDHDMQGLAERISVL
Ephrin type-A receptor 4 (Homo sapiens), sequence (P54764 whole entry, the tested form may be a part): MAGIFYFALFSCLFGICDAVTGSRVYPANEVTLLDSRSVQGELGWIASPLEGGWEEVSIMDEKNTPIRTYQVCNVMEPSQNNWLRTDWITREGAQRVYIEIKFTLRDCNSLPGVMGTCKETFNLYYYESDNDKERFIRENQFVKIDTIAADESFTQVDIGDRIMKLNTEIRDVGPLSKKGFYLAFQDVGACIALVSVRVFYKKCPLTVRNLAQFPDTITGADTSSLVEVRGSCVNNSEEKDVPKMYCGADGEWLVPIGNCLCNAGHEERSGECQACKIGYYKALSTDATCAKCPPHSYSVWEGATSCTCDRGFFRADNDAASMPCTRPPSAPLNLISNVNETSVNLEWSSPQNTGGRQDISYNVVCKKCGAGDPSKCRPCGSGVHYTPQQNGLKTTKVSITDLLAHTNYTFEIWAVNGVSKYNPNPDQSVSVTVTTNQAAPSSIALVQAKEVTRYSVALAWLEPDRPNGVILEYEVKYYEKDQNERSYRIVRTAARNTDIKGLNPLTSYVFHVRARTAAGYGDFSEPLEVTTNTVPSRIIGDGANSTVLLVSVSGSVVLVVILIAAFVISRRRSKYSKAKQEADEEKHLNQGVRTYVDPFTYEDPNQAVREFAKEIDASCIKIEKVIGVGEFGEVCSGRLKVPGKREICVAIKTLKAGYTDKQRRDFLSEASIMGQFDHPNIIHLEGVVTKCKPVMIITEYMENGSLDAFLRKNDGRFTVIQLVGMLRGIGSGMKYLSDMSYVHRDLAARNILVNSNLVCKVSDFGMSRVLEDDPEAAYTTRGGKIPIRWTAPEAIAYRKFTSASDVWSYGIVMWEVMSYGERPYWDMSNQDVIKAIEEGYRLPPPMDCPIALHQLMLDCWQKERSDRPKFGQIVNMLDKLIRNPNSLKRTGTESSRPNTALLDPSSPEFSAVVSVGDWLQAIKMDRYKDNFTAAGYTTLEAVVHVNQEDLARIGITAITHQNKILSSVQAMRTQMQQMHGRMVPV
Eukaryotic elongation factor 2 kinase (Homo sapiens), sequence (O00418 whole entry): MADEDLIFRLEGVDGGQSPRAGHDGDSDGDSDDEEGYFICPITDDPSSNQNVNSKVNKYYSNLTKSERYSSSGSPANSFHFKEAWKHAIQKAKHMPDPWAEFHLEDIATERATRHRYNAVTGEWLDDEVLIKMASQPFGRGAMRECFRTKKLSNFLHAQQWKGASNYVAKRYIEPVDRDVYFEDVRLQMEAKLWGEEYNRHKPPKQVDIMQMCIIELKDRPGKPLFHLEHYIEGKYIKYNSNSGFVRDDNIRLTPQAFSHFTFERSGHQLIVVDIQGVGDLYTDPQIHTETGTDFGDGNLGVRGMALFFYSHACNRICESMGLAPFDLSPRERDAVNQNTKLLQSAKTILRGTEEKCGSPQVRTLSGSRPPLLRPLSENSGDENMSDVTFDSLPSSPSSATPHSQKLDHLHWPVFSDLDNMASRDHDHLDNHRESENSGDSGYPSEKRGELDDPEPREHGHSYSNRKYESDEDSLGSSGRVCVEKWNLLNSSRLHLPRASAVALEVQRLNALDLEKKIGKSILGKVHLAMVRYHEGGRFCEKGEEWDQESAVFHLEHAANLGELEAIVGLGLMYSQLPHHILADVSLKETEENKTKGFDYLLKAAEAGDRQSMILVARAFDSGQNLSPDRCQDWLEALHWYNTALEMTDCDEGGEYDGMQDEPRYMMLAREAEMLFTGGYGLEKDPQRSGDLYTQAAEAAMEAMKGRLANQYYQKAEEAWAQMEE
Proto-oncogene tyrosine-protein kinase receptor Ret (Homo sapiens), P07949 [V804M], sequence (P07949 whole entry V804M): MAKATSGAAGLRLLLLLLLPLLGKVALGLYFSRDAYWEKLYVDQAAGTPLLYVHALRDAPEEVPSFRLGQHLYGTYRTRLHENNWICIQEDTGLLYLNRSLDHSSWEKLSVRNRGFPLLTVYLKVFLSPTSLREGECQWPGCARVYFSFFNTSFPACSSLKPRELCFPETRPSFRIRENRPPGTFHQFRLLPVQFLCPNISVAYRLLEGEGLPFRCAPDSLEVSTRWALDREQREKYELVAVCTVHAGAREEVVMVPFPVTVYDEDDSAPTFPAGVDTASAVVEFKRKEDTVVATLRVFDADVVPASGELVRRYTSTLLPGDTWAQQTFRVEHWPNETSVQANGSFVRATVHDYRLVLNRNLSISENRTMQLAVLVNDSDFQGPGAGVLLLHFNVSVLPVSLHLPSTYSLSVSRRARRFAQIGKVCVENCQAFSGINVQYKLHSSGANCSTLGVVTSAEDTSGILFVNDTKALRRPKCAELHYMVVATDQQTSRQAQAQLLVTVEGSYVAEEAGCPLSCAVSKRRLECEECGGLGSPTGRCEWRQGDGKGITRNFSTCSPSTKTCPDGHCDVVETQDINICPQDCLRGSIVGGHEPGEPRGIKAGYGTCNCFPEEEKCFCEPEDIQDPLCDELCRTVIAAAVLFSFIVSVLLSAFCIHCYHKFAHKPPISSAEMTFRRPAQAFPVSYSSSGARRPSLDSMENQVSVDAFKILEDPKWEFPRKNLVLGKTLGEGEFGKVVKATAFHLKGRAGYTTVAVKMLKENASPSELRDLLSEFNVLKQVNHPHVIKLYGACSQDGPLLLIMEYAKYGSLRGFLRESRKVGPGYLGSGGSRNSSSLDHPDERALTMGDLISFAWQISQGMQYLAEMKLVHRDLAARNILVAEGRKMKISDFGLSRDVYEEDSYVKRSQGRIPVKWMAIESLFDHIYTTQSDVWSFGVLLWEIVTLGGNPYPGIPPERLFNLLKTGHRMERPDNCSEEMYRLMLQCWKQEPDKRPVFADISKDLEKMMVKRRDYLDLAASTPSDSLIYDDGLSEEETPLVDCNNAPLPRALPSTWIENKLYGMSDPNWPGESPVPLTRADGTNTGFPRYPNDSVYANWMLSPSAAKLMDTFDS
Protein kinase C epsilon type (Homo sapiens), sequence (Q02156 whole entry): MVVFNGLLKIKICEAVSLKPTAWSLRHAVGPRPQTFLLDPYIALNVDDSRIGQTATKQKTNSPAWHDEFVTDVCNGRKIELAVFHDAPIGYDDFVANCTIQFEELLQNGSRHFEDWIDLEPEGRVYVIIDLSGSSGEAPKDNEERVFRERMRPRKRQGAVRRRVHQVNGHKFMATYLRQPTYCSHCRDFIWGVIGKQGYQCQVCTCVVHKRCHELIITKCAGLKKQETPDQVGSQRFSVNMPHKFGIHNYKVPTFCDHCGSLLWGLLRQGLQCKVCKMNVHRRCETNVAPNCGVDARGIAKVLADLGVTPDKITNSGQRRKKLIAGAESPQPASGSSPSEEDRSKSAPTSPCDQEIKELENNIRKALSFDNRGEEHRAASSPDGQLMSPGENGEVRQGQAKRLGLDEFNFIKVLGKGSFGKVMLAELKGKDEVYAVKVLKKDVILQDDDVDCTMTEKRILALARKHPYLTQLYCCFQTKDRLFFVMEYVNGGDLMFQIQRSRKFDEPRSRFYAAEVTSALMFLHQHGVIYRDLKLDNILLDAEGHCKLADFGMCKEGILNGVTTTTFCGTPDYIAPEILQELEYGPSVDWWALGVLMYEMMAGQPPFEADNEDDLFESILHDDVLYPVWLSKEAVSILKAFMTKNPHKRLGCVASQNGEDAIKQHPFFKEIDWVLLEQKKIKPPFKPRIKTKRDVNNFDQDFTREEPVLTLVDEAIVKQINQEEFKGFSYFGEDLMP
LIM domain kinase 1 (Homo sapiens), sequence (P53667 whole entry, looked up, the tested form may be a part): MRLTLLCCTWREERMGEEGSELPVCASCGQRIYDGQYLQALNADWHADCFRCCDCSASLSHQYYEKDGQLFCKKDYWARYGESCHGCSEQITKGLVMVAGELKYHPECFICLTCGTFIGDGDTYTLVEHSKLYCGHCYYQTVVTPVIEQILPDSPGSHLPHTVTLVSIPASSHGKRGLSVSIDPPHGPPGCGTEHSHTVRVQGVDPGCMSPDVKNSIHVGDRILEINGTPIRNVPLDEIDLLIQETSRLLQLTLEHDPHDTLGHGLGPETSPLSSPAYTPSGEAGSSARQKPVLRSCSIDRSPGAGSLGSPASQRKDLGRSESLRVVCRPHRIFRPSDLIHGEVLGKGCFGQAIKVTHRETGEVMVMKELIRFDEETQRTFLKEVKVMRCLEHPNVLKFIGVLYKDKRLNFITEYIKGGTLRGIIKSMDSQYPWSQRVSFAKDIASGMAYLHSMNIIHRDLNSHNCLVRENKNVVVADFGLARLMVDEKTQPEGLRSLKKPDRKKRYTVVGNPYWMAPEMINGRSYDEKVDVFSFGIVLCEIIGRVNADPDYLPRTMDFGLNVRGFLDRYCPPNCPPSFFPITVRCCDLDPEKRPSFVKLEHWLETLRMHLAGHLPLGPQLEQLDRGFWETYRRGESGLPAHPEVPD

Cc1ccc(NC(=O)C2(C(=O)Nc3ccc(Nc4ncc(F)c(-c5cc(F)c6nc(C)n(C(C)C)c6c5)n4)cc3)CC2)cc1
inhibition (HeLa): Active
Activity (MDA-MB-231): Active
Activity (T47D [1]): Active
Activity (SiHa): Active
Activity [2]: Non-Toxic
inhibition [3]: 55%
inhibition [4]: 0%
inhibition [5]: 28%
inhibition [6]: 0%
inhibition [7]: 24%
inhibition [8]: 10%
inhibition [9]: 12%
inhibition [10]: 5%
inhibition [11]: 17%
inhibition [12]: 16%
inhibition [13]: 27%
inhibition [14]: 49%
inhibition [15]: 7%
inhibition [16]: 2%
inhibition [17]: 51%
Activity [18]: Non-Toxic

COc1cc2nccc(Oc3ccc(NC(=O)C4(C(=O)Nc5ccc(F)cc5)CC4)cc3)c2cc1OC [CABOZANTINIB]
inhibition (T47D [19]): Active

— ChEMBL document CHEMBL4406821, “Novel dual inhibitors targeting CDK4 and VEGFR2 synergistically suppressed cancer progression and angiogenesis” (Eur J Med Chem, 2019)
